From PMC4763880 (Molecular Biosystems, 2016)
One block for each molecule: values may come before it. Square brackets hold non-standard residues; d marks the D form. Ends that are not written are not given here. * marks the point of attachment. MethylRed = CN(C)c1ccc(/N=N/c2ccccc2C(=O)*)cc1; Dnp = O=[N+]([O-])c1ccc(*)c([N+](=O)[O-])c1; AFC = O=c1cc(C(F)(F)F)c2ccc(N*)cc2o1; Mca = COc1ccc2c(CC(=O)*)cc(=O)oc2c1; Ahx = NCCCCCC(=O)O

Key:
[1] = target: T1, recombinant human caspase-7 (Homo sapiens, UniProt P55210); assay: Kinetic assay; assay type: biochemical; conditions: caspase-7 15 nM; pH 7.5 caspase buffer; n = 3
T1 sequence (P55210 24-198 limits assumed): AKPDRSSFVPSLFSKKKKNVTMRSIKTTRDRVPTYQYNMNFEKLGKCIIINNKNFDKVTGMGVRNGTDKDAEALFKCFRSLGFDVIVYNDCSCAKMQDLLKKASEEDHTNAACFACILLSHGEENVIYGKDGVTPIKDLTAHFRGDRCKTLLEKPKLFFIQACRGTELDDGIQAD
T1 sequence (P55210 207-303 limits assumed): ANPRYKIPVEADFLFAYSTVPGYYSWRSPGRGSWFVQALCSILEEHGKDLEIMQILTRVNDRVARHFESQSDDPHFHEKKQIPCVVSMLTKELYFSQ
Procedure, shortened: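 Human recombinant enzyme was incubated with internally quenched FRET substrates, FAM-Ahx-Asp-Glu-X2-Asp-X1′-(Ahx)-Lys(MR)-NH2. X2 was Val or Pro; X1′ was Gly, Ala, Ser or absent. The donor was 5(6)-carboxyfluorescein (Ex/Em 492/517 nm) and the quencher methyl red. Cleavage between Asp and X1′ relieves quenching. KM and kcat were determined for each substrate, and catalytic efficiency taken as kcat/KM.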

[2] = test system: caspase-3; assay: Screen of time-dependent fluorescence activation with caspase-3; assay type: biochemical, human; conditions: caspase-3 15 nM; for Activation with caspase-3 in preliminary screen (in words): substrate 2.5, 5 and 10 μM, 0-40 min, n = 3 (Fig. S1)
[3] = target: T2, human recombinant caspase-7 (human) (UniProt P55210)
T2 sequence: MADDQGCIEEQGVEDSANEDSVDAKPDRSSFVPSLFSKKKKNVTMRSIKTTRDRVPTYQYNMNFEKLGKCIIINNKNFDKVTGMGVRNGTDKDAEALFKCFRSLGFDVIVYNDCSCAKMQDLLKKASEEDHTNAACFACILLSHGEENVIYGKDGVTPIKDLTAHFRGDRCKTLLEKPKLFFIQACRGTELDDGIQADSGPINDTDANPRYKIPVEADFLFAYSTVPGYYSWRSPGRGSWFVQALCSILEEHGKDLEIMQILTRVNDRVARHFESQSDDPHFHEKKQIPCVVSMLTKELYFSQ

[4] = target: T3, human recombinant caspase-3 (human) (UniProt P42574)
T3 sequence: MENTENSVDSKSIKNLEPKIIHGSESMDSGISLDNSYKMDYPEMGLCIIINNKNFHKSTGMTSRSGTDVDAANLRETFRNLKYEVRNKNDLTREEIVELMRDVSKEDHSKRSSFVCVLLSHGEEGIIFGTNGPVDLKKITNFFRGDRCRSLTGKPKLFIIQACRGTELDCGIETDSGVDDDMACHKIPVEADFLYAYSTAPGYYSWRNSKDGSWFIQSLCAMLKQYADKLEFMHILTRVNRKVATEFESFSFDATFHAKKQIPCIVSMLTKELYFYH

Molecule: Ac-Asp-Glu-Val-Asp-AFC [reference compound]
- Caspase-7 k cat/K M (catalytic efficiency) [1]: 1.1 μM^–1 min^–1

Molecule: MCA-Asp-Glu-Val-Asp-Ala-Pro-Lys-DNP [reference compound]
- Caspase-7 k cat/K M (catalytic efficiency) [1]: 0.4 μM^–1 min^–1

Molecule: Substrate 1: FRET substrate FAM-Ahx-Asp-Glu-X2-Asp-X1′-spacer-Lys(MR)-NH2; X2 Val, X1′ Gly, no spacer ({5(6)‑carboxyfluorescein-Ahx}-DEVDGK(MethylRed)-NH2)
- Caspase-7 k cat/K M (catalytic efficiency) [1]: 8.6 μM^–1 min^–1

Molecule: Substrate 2: FRET substrate of the template; X2 Pro, X1′ Ala, no spacer ({5(6)‑carboxyfluorescein-Ahx}-DEPDAK(MethylRed)-NH2)
- Activation with caspase-3 in preliminary screen (in words) [2]: reduced activation

Molecule: Substrate 3: FRET substrate of the template; X2 Pro, X1′ Ser, no spacer ({5(6)‑carboxyfluorescein-Ahx}-DEPDSK(MethylRed)-NH2)
- Activation with caspase-3 in preliminary screen (in words) [2]: reduced activation

Molecule: Substrate 4: FRET substrate of the template; X2 Val, no X1′, spacer Ahx ({5(6)‑carboxyfluorescein-Ahx}-DEVD[Ahx]K(MethylRed)-NH2)
- Caspase-7 k cat/K M (catalytic efficiency) [1]: 3.4 μM^–1 min^–1

Molecule: Substrate 5: FRET substrate of the template; X2 Pro, no X1′, spacer Ahx ({5(6)‑carboxyfluorescein-Ahx}-DEPD[Ahx]K(MethylRed)-NH2)
- Caspase-7 k cat/K M (catalytic efficiency) [1]: 3.5 μM^–1 min^–1

Molecule: Substrate 6: FRET substrate of the template; X2 Pro, X1′ Gly, spacer Ahx ({5(6)‑carboxyfluorescein-Ahx}-DEPDG[Ahx]K(MethylRed)-NH2)
- Caspase-7 k cat/K M (catalytic efficiency) [1]: 8.4 μM^–1 min^–1

Molecule: Substrate 7: FRET substrate of the template; X2 Val, X1′ Gly, spacer Ahx ({5(6)‑carboxyfluorescein-Ahx}-DEVDG[Ahx]K(MethylRed)-NH2)
- Caspase-7 k cat/K M (catalytic efficiency) [1]: 3.9 μM^–1 min^–1

Molecule: Substrate 8: FRET substrate of the template; X2 Pro, X1′ Ala, spacer Ahx ({5(6)‑carboxyfluorescein-Ahx}-DEPDA[Ahx]K(MethylRed)-NH2)
- Activation with caspase-3 in preliminary screen (in words) [2]: activity was restored
- Caspase-7 k cat/K M (catalytic efficiency) [1]: 0.14 μM^–1 min^–1

Molecule: Substrate 9: FRET substrate of the template; X2 Val, X1′ Ala, spacer Ahx ({5(6)‑carboxyfluorescein-Ahx}-DEVDA[Ahx]K(MethylRed)-NH2)
- Fold higher increase in fluorescence than Ac-Asp-Glu-Val-Asp-AFC (AFC) ([2]; all substrates at 20 μM, n = 3 (Fig. S2)): 3 fold
- Caspase-7 k cat/K M (catalytic efficiency) [1]: 3.2 μM^–1 min^–1

Molecule: Substrate 10: FRET substrate of the template; X2 Pro, X1′ Ser, spacer Ahx ({5(6)‑carboxyfluorescein-Ahx}-DEPDS[Ahx]K(MethylRed)-NH2)
- Activation with caspase-3 in preliminary screen (in words) [2]: activity was restored
- Caspase-7 k cat/K M (catalytic efficiency) [1]: 0.5 μM^–1 min^–1

Molecule: Substrate 11: FRET substrate of the template; X2 Val, X1′ Ser, spacer Ahx ({5(6)‑carboxyfluorescein-Ahx}-DEVDS[Ahx]K(MethylRed)-NH2)
- Caspase-7 k cat/K M (catalytic efficiency) [1]: 2.4 μM^–1 min^–1

- K M (μM) of cleavage of the fluorogenic substrate by caspase-7 [3]: 15.1 µM
- K M (μM) of cleavage of the fluorogenic substrate by caspase-3 [4]: 13.5 µM
B1: MCA-Asp-Glu-Val-Asp-Ala-Pro-Lys-DNP (peptide)
peptide: Mca-DEVDAPK(Dnp)

- K M (μM) of cleavage of the fluorogenic substrate by caspase-7 [3]: 10.8 µM
- K M (μM) of cleavage of the fluorogenic substrate by caspase-3 [4]: 9.8 µM
B2: Ac-Asp-Glu-Val-Asp-AFC (peptide)
peptide: Ac-DEVD-{AFC}
